Laboratory results as given in ChEMBL document CHEMBL5252523, “Searching for New Leads for Tuberculosis: Design, Synthesis, and Biological Evaluation of Novel 2-Quinolin-4-yloxyacetamides” (J Med Chem, 2016).
Converted amounts (≈) assume the structure as drawn.

What was measured:
[1] = test system: Mycobacterium tuberculosis; assay: Antimycobacterial activity against Mycobacterium tuberculosis H37Rv ATCC 25618 expressing pATB45luc infected in PMA-stimulated human THP-1 cells assessed as inhibition of intracellular bacterial growth incubated for 4 days by BrightGlo luciferase assay; type: functional, organism-based; conditions: H37Rv ATCC 25618, THP-1, 96 h; for IC90: time 4 day
Method in brief: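 THP-1 cells grown in RPMI-1640 with 10% FBS, 1 mM pyruvate and 2 mM L-glutamine. Cells were PMA-differentiated (40 ng/ml) while infected with single-cell Mtb H37Rv-pATB45luc at MOI 1:1 for 4 h at 37 °C in a roller bottle, then washed four times. About 10000 cells/well were added onto pre-dispensed compound (max DMSO 0.5%) and incubated 4 days at 37 °C. Luciferase luminescence was read; IC50/IC90 came from nonlinear regression of dose-response curves.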

[2] = Kinetic aqueous solubility of compound in phosphate buffer at pH 7.4 incubated for 1 hrs by CLND assay; type: physicochemical; conditions: read-out: Kinetic_solubility
[3] = Chromatographic hydrophobicity index, log D of the compound in phosphate buffer at pH 7.4 by UV-HPLC analysis; type: physicochemical
[4] = test system: Mycobacterium tuberculosis; assay: Antimycobacterial activity against Mycobacterium tuberculosis H37Rv ATCC 25618 assessed as inhibition of microbial growth incubated for 6 days by resazurin based assay; type: functional; conditions: H37Rv ATCC 25618, 144 h, time 6 day
Method in brief: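 Ten two-fold dilutions made in neat DMSO, tested in Middlebrook 7H9 with the H37Rv inoculum. Controls: isoniazid from 4 μg/ml as positive control; rifampicin 1 μM as no-growth control. Plates sat sealed at 37 °C without shaking for 6 days.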

[5] = Cytotoxicity against human HepG2 cells assessed as cell growth inhibition incubated for 48 hrs by CellTiter-Glo reagent based analysis; type: toxicity
Method in brief: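 HepG2 cells kept in Eagle's MEM with 10% heat-inactivated FBS, 1% NEAA and penicillin/streptomycin, seeded at ~3000 cells/well onto pre-dispensed compound. Incubation was 48 h at 37 °C, 5% CO2. Plates were equilibrated to room temperature, CellTiter-Glo was added, and ATP luminescence was read after 10 min as the viability read-out.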

[6] = biological target: Voltage-gated inwardly rectifying potassium channel KCNH2 (Homo sapiens, UniProt Q12809); assay: Inhibition of human ERG; type: toxicity
[7] = Artificial membrane permeability of the compound incubated for 3 hrs by HPLC analysis; type: ADME; conditions: PAMPA, read-out: permeability
[8] = Microsomal stability in human liver microsomes assessed as half life at 0.5 uM preincubated followed by NADPH addition and measured upto 30 mins by LC-MS/MS analysis; type: ADME, Microsome
[9] = Microsomal stability in mouse liver microsomes assessed as half life at 0.5 uM preincubated followed by NADPH addition and measured upto 30 mins by LC-MS/MS analysis; type: ADME, Microsome
[10] = Stability of compound in CD1 mouse blood assessed as half life at 0.5 uM incubated upto 240 mins by LC-MS/MS analysis; type: ADME, tissue-based
Method in brief: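 Fresh CD1 mouse whole blood collected in EDTA tubes and spiked with compound. Three 300 μl aliquots were incubated at 37 °C. Supernatants were analysed by LC-MS/MS; analyte/internal standard ratios were normalised to time zero as % remaining, and half-life was taken from ln plots of % remaining.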

[11] = Stability of compound in CD1 mouse blood at 0.5 uM incubated upto 240 mins in presence of NaF pretreatment by LC-MS/MS analysis; type: ADME, tissue-based; conditions: 4 h

Chain of Voltage-gated inwardly rectifying potassium channel KCNH2 (Q12809 whole entry): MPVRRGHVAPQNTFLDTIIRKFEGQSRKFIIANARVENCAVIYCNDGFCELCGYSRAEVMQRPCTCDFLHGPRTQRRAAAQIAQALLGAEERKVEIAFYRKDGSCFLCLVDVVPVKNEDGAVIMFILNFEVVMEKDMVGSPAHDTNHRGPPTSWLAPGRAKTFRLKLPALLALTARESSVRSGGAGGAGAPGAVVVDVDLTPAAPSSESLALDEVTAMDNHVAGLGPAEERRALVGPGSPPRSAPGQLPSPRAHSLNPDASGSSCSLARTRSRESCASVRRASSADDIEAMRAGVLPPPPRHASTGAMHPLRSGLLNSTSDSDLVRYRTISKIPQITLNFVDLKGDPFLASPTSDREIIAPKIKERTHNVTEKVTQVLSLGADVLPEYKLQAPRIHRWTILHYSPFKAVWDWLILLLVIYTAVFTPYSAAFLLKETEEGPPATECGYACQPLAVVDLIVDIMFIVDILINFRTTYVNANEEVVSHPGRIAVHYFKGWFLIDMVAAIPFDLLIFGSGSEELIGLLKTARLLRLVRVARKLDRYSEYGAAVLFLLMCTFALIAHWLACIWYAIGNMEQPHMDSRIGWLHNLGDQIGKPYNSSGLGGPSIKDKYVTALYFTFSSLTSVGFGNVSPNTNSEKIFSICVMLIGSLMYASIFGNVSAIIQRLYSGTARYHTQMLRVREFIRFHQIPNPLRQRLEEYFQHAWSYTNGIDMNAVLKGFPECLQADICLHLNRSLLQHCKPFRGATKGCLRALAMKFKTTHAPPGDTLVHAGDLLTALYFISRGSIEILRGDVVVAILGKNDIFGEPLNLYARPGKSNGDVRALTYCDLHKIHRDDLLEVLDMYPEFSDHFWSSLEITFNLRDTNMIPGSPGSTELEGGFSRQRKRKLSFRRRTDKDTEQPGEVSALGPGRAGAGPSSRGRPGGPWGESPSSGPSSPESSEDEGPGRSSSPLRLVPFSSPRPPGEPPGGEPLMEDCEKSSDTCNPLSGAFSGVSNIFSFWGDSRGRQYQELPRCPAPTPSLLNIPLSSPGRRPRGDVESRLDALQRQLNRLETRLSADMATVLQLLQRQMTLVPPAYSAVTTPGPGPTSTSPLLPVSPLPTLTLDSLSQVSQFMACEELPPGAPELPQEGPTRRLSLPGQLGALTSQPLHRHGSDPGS

SMILES | IC50 [1] [nM] | IC90 [1] [nM] | solubility kinetic at 1 h [2] [µM] | chromatographic logD [3] | MIC [4] [µM] | IC50 at 48 h [5] [µM] | IC50 [6] [µM] | Papp at 3 h [7] [×10⁻⁶ cm/s] | half-life at 0.5 µM [8] [min] | half-life at 0.5 µM [9] [min] | half-life at 0.5 µM [10] [min] | Stability [11]
COc1ccc2nc(C)cc(OCC(=O)Nc3cc(F)cc(F)c3)c2c1 | 400 | 2510 | 13 (≈ 4.66 µg/mL) | 5.13 | 3 | > 100 | – | – | – | – | – | –
COc1ccc(NC(=O)COc2cc(C)nc3ccc(OC)cc23)cc1 | 30 | 250 | 108 (≈ 38.1 µg/mL) | 4.22 | 0.6 | > 100 | 6.31 | 42 | – | – | – | –
Cc1ncc2n1-c1ccc(Cl)cc1C(c1ccccc1F)=NC2 [MIDAZOLAM] | – | – | – | – | – | – | – | – | 9 | < 5 | – | –
COc1ccc2nc(C)cc(OCC(=O)Nc3cc(C)cc(C)c3)c2c1 | 50 | 200 | 26 (≈ 9.11 µg/mL) | 5.64 | 1.9 | – | > 50.1 | 18 | > 30 | < 5 | < 5 | –
COc1ccc2nc(C)cc(OCC(=O)Nc3cccc(C)c3)c2c1 | – | – | 193 (≈ 64.9 µg/mL) | 4.83 | 2 | 39.8 | – | 35.5 | 23 | < 5 | < 5 | –
COc1ccc2nc(C)cc(OCC(=O)Nc3cc(C)ccc3OC)c2c1 | 160 | 630 | 9.5 (≈ 3.48 µg/mL) | 5.65 | 2.5 | > 100 | 5.01 | – | – | – | – | –
COc1ccc2nc(C)cc(OCC(=O)Nc3cc(C)ccc3C)c2c1 | – | – | 45.5 (≈ 15.9 µg/mL) | 5.05 | 8 | > 100 | – | 81 | 24 | < 5 | < 5 | –
COc1ccc2nc(C)cc(OC(C)(C)C(=O)Nc3cc(C)cc(C)c3)c2c1 | – | – | 20 (≈ 7.57 µg/mL) | 6.37 | > 250 | > 100 | – | – | 19 | < 5 | 96 | Stable
Cc1cc(C)cc(NC(=O)COc2cc(C)nc3ccc(C)cc23)c1 | – | – | 83 (≈ 27.8 µg/mL) | 5.95 | 3.9 | 15.8 | – | 52 | > 30 | < 5 | < 5 | –
COc1ccc2nc(C)cc(OCC(=O)Nc3ccc(Cl)cc3)c2c1 | 160 | 500 | 9 (≈ 3.21 µg/mL) | 5.15 | 3 | > 100 | 5.01 | – | – | – | – | –
COc1ccc2nc(C)cc(OCc3nc4cc(C)ccc4o3)c2c1 | – | 5000 | 1 (≈ 0.334 µg/mL) | 6.12 | 5.5 | > 100 | > 50.1 | 8.6 | 15.7 | < 5 | > 240 | –
COc1ccc2nc(C)cc(OCC(=O)Nc3ccccc3OC)c2c1 | 500 | 1580 | – | 4.68 | 1.4 | > 100 | – | – | 16 | < 3 | – | –
COc1ccc2nc(C)cc(OCCNc3cc(C)cc(C)c3)c2c1 | – | – | 33 (≈ 11.1 µg/mL) | 6.93 | 32 | 31.6 | – | 19 | > 30 | < 5 | > 120 | Stable
COc1ccc2nc(C)cc(OCC(=O)Nc3ccc(Cl)cc3Cl)c2c1 | 790 | > 50000 | 20.5 (≈ 8.02 µg/mL) | 6.4 | 2 | > 100 | – | – | – | – | – | –
COc1ccc2nc(C)cc(OCC(=O)Nc3ccc(F)cc3)c2c1 | – | – | 104 (≈ 35.4 µg/mL) | 4.49 | 12 | 63.1 | – | 23 | – | – | – | –
COc1ccc2nc(C)cc(OCC(=O)Nc3cc(C)c(F)c(C)c3)c2c1 | 80 | 250 | 31.5 (≈ 11.6 µg/mL) | 5.5 | 2 | > 100 | > 50.1 | 21 | > 30 | < 5 | < 5 | –
COc1ccc2nc(C(F)(F)F)cc(OCC(=O)Nc3cc(C)cc(C)c3)c2c1 | – | – | 15 (≈ 6.07 µg/mL) | 7.02 | > 250 | > 100 | – | < 1 | – | – | – | –
